The values below come from ChEMBL document CHEMBL2429786, “New serotonin 5-HT1A receptor agonists endowed with antinociceptive activity in vivo” (J Med Chem, 2013).

In series [1] the target is T1, 5-hydroxytryptamine receptor 1A (Homo sapiens, UniProt P08908).
T1 sequence (P08908 whole entry): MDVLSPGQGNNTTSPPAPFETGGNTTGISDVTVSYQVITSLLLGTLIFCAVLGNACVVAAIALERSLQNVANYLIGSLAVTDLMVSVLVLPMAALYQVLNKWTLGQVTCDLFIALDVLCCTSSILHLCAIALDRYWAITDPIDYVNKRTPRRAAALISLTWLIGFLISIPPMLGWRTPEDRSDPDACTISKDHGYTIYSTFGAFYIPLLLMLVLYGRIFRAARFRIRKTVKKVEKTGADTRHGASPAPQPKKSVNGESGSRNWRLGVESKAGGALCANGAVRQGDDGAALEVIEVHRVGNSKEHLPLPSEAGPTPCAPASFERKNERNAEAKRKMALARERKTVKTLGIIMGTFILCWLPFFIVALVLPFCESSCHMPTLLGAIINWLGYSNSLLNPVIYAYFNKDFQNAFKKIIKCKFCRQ
In words: Partial agonist activity at human 5-HT1A receptor expressed in human HeLa cells assessed as inhibition of forskolin-stimulated cAMP formation after 10 mins by RIA. It counts as functional, cell-based.

Series [2] is described as follows: Half life in human liver microsomes at 1 to 5 uM by HPLC-MS analysis. It counts as ADME, Microsome. Summed up: (§1)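 Incubation mixtures pre-equilibrated at 37 °C with NADPH and MgCl2, then rat or human liver microsomes added to start the reaction. Aliquots were withdrawn and quenched at several time points, and percent parent remaining was measured by HPLC-MS and plotted against time. t1/2 was taken from the slope of peak area over time and used to calculate CLint.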

In series [3] the target is T2, 5-hydroxytryptamine receptor 1A (Rattus norvegicus, UniProt P19327).
T2 sequence (P19327 whole entry): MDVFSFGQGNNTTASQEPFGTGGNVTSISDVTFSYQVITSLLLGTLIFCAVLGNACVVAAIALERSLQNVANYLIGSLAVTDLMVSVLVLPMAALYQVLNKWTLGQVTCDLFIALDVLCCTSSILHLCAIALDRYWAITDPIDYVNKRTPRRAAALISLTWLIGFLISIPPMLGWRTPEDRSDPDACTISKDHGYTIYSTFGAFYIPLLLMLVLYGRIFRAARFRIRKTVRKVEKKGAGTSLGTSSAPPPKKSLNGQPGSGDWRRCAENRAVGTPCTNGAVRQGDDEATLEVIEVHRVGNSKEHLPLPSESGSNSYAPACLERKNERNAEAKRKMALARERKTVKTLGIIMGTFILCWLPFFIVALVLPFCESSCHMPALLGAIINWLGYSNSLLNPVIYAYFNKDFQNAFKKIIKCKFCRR
In words: Displacement of [3H]-8-OH-DPAT from 5-HT1A receptor in Sprague-Dawley rat cerebral cortex after 15 mins. It counts as tissue-based.

A short description of series [4]: Half life in Sprague-Dawley rat liver microsomes at 1 to 5 uM by HPLC-MS analysis. It counts as ADME, Microsome. The method in brief:
as §1

The target of series [5] is 5-hydroxytryptamine receptor 2A (Rattus norvegicus, UniProt P14842). In words: Displacement of [3H]ketanserin from 5-HT2A receptor in Sprague-Dawley rat frontal cortex after 15 mins. It counts as tissue-based.
Series [6] can be described thus: Intrinsic clearance in human liver microsomes at 1 to 5 uM by HPLC-MS analysis. The settings on record: read-out: CLH. It counts as ADME, Microsome. Summed up:
as §1

Series [7] deals with 5-hydroxytryptamine receptor 7 (Rattus norvegicus, UniProt P32305). In words: Displacement of [3H]-5-CT from 5-HT7 receptor in Sprague-Dawley rat hypothalamus after 120 mins.
The species entered for the next series is Mus musculus. In words: Hypothermic activity in Swiss mouse assessed as change in rectal temperature after 60 mins. It counts as functional. The settings on record: 1 h, read-out: MED.
The target of series [8] is T3, 5-hydroxytryptamine receptor 3A (Rattus norvegicus, UniProt P35563).
T3 sequence (P35563 whole entry): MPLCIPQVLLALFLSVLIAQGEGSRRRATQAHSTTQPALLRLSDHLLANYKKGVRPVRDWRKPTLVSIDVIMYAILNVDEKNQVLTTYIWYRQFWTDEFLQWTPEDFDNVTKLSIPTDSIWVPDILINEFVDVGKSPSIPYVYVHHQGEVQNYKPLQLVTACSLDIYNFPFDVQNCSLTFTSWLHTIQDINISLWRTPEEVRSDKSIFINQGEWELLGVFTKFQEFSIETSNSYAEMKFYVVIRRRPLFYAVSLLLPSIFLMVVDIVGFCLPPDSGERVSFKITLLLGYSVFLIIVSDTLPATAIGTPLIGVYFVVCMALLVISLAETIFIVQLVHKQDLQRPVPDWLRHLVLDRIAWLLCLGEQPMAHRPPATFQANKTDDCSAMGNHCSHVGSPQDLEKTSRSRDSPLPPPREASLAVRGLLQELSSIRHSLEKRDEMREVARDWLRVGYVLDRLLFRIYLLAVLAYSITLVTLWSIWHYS
In words: Displacement of [3H]LY 278584 from 5-HT3 receptor in Sprague-Dawley rat cerebral cortex after 30 mins. It counts as tissue-based.

The target in series [9] is 5-hydroxytryptamine receptor 4 (Rattus norvegicus, UniProt Q62758). The experiment in a line: Displacement of [3H]GR113808 from 5-HT4 receptor in Sprague-Dawley rat striatum after 30 mins.
For a further series, the target named is CYP2D6 (Homo sapiens, UniProt P10635). The experiment in a line: Inhibition of human recombinant microsomal CYP2D6 using {3-[2-(N,N-diethyl-N-methylamino)ethyl]-7-methoxy-4-methylcoumarin} as substrate assessed as remaining activity at 10 uM after 30 mins by spectrofluorimetric analysis relative to control. It counts as ADME. The conditions noted are these: read-out: Activity.

A short description of series [10]: Intrinsic clearance in Sprague-Dawley rat liver microsomes at 1 to 5 uM by HPLC-MS analysis. It counts as ADME, Microsome. The conditions noted are these: read-out: CLH. The method in brief: as §1
Another series deals with Albumin (Homo sapiens, UniProt P02768). The experiment in a line: Binding affinity to human serum albumin at 5 uM after 12 mins by HPLC-MS analysis relative to control. It counts as ADME. The settings on record: isolated protein, 0.2 h.
Chain of Albumin (P02768 whole entry): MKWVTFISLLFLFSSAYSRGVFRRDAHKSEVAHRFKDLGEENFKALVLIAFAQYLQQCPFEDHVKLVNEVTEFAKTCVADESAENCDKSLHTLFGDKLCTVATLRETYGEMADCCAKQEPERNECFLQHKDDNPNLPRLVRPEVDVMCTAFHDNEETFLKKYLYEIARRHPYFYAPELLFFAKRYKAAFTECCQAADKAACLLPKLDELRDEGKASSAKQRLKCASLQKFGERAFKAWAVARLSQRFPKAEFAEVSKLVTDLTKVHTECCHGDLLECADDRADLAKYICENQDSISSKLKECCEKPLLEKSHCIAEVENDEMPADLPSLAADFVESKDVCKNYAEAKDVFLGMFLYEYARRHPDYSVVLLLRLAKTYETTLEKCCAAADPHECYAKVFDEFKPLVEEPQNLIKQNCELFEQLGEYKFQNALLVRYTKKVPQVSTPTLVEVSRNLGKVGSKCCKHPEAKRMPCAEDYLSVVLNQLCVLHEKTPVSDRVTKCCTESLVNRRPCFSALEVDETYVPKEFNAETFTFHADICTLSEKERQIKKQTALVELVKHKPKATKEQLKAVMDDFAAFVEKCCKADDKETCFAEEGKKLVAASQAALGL

Chain of 5-hydroxytryptamine receptor 7 (P32305 whole entry): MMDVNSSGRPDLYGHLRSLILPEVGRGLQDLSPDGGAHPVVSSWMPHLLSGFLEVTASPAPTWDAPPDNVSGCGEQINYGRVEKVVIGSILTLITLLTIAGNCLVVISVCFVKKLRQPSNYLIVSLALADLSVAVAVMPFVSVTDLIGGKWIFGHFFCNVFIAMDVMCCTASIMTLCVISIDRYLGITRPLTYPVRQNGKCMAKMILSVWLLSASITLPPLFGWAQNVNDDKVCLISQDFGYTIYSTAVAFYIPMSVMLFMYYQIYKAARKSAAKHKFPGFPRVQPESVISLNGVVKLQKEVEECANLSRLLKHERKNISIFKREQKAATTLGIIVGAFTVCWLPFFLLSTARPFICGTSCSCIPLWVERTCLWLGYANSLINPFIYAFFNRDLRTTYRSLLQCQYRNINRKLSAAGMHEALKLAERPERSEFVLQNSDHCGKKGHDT
Chain of 5-hydroxytryptamine receptor 2A (P14842 whole entry): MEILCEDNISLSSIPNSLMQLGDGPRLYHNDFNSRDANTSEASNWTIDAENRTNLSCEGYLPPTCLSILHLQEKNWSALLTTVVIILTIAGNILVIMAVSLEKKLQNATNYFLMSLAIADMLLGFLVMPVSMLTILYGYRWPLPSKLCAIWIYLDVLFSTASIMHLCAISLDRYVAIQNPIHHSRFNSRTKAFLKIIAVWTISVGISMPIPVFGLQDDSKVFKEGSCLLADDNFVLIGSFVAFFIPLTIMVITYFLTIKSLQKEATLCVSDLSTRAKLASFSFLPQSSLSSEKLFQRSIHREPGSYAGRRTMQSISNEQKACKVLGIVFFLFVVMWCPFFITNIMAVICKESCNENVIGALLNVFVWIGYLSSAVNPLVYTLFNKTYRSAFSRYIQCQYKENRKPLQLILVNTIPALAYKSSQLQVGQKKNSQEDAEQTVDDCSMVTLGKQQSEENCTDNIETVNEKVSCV
Chain of CYP2D6 (P10635 whole entry): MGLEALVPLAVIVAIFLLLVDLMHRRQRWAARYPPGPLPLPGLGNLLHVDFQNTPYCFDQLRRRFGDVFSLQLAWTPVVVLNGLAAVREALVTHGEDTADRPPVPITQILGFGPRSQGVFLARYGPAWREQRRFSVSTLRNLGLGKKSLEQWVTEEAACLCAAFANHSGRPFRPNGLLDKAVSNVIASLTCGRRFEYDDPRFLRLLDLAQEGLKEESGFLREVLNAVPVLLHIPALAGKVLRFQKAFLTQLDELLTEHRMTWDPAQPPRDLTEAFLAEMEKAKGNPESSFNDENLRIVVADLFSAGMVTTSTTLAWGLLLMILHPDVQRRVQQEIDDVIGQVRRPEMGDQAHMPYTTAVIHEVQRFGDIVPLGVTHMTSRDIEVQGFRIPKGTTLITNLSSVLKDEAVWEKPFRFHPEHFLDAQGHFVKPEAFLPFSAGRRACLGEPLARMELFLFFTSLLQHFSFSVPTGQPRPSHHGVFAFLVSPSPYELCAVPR
Chain of 5-hydroxytryptamine receptor 4 (Q62758 whole entry): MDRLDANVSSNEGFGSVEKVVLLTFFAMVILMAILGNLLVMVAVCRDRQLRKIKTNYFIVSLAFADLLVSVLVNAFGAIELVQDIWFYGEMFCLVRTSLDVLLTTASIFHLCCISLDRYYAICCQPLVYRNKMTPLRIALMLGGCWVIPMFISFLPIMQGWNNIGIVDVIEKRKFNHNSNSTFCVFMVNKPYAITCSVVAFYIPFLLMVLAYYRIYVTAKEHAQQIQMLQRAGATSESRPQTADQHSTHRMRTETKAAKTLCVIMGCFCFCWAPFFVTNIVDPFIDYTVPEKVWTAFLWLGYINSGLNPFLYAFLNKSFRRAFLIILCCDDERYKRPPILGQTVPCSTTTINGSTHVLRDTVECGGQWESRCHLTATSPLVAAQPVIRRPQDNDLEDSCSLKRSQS

Take `CCc1ccccc1OCCNCCCCN1C(=O)C2CCCN2C1=O.Cl` (stereo not drawn): the EC50 in series [1] was 1200 nM. The half-life at up to 5 µM is 2.28 h in series [2] and 0.178 h in series [4]. Besides, the Ki in series [3] was 16.8 nM; in series [5], 366 nM; in series [7], 185 nM; in series [8], more than 1000 nM; in [9] it was more than 1000 nM. Further, the CLint scaled at up to 5 µM is 4.6 mL/min/kg in series [6] and 131 mL/min/kg in series [10]. The minimal effective dose in the series listed under Mus musculus was 10 mg/kg. The activity at 0.5 h, 10 µM on CYP2D6 was determined as 13%. Further, the Activity on Albumin turned out to be 55%.
